Assay results taken from the EternaBench riboswitch data.

Tested on: MS2 coat protein
Assay: apparent Kd, MS2 coat protein; higher = weaker binding; RNA-MaP array; FMN 200 µM where present
How it was run: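 Designs on Illumina sequencing-chip clusters, transcribed by stalled E. coli RNA polymerase, were exposed to SNAP-549-labelled MS2 coat protein in doubling steps from 0.7 or 1.5 nM up to 3 µM, without and then with constant ligand. The buffer held 100 mM Tris-HCl pH 7.5, 80 mM KCl, 4 mM MgCl2, BSA, DTT, yeast tRNA and Tween-20. Apparent Kd values are medians of filtered per-cluster binding-curve fits to green signal normalised to red-channel RNA signal and control-cluster median Fmax.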

[1] = designed as: ON switch for flavin mononucleotide, no ligand
[2] = ligand present: flavin mononucleotide, designed as: ON switch for flavin mononucleotide
[3] = designed as: OFF switch for flavin mononucleotide, no ligand
[4] = ligand present: flavin mononucleotide, designed as: OFF switch for flavin mononucleotide

Row | Sequence | apparent Kd [1] [nM] | apparent Kd [2] [nM] | apparent Kd [3] [nM] | apparent Kd [4] [nM]
1 | GCGCUUAAACAGAAGGCCAAAUACAUGAGGAUCACCCAUGUCGAAUCAUGGAGGAUAUGUUAUUAAUUACACGCAGAUGAGCGC | 124 | 10.7 |  | 
2 | UUAUUGGGACAGAAGGGCAUUUACAUGAGGAUCACCCAUGUGUAUAGUUGCAGGAUAUGUAUUACAUGUGAAUCAUCAAAGUGC | 75.5 | 25.5 |  | 
3 | ACCAUAAACAUAGGAUAUAGAAUAAGAACUACUUACAUGAGGAUCACCCAUGUUAUAUUUGGGUACUAGAAGGAUGAGUGUUAA | 387 | 259 |  | 
4 | UUUUUUGUUGUGAGGAUAUCGUAUUUUUUUUGUUACGAGAAGGCACAUGAGGAUCACCCAUGUUUCUUGAUGUU |  |  | 13.6 | 28.6
5 | UUAUAUAAGGUGUAGCUAGACAUGCAAGAAGGGUGAAGAACAUGAGGAUCACCCAUGUAGACGGUACAGGAUAUUGAUUGACGA | 340 | 166 |  | 
6 | AAUGAUUCAGGAUAUACAUGAGGAUCACCCAUGUUGGUGUCCCUCCCAAAGUUGCAGUGUAGAAGGGAGUCCCG |  |  | 131 | 137
7 | UCCCGUUGUCAGAAGGCUCCUCGUAACCCGAGGAGAGGAUAUGACACAUGAGGAUCACCCAUGUGCCCGGUCGUGACAAAGGUG |  |  | 11.7 | 158
8 | UGUGGACAUGAGGAUCACCCAUGUGAGGAUAUGGUCUGGAUACACUUGAGCUCGGCAUCCAGAAGGCGCGUGGC |  |  | 85.9 | 71.4
9 | GGAAACUACGAGAAGGACAUGUGGUCCUUCAGUUACAUGAGGAUCACCCAUGUAGGAUAUCGUAGUUUCAGGAUCGUGAGAUCU |  |  | 35.4 | 13.7
10 | UUACUACAUGAGGAUCACCCAUGUCAGGAUAUUGGAUAUGCCUUGGAAUACGUGUUUACAAGAAGGGACUAUAU |  |  | 23.4 | 21.4
11 | ACCUUACUGGUCAGGAUAUACAGUCUUUGGUGGGUGUAGAAGGGACAUGAGGAUCACCCAUGUAGGUUGCAGCA |  |  | 175 | 153
12 | UUUAAUUAGUAAGGAUAUACUAGUGAUUAGCUUGUAGAAGGUACAGUCUUAUGUAUAACAAAUUAACAUGAGGAUCACCCAUGU | 10.6 | 7.99 |  | 
13 | GCCACACAUGAGGAUCACCCAUGUGAGGAUAUCAUGCUUCGUAGUAAACUACGAAGUGUGAGAAGGCACAUGGC |  |  | 33.4 | 155
14 | GUAGCAUUCCGAGGAUAUUCAGGGCGUGGAUAUACAUGAGGAUCACCCAUGUGGCGGAAGCCUAGGGAGAAGGCGGGCUGCUUC | 27.8 | 18.6 |  | 
15 | UCCUUAAGUUAGGAUAUCGAUUGCUAUAGCAGAUGAGAAGGAGCCACAUGAGGAUCACCCAUGUCCUCACCUAU |  |  | 180 | 214
16 | GUGCGUGGCUAGGAUAUUGUGGAGUUUAGUCAGCGAGAAGGCGCCACAUGAGGAUCACCCAUGUGGUGUUGCUC |  |  | 13.1 | 14.7
17 | AGUACCAUGUAGAAGGGAUAUCUGAUUCAGAUAUCAGGAUAUACAUGAGGAUCACCCAUGUAAAUGUACUGCACGAAAGUGCAA |  |  | 18 | 37.9
18 | AAGUUUUUACAAGGAUAUCAGUUGUUUAUAAAUUAAACAUGAGGAUCACCCAUGUAACAAAGGAGUGAGAAGGUGUGAUGGAAA | 545 | 283 |  | 
19 | GUGAUACAUGAGGAUCACCCAUGUCAGGAUAUGAUACUAUGUACUUCGGUACAUAGUAUCAGAAGGGACAGUGA |  |  | 138 | 92.5
20 | GAAGCACAUGAGGAUCACCCAUGUAAGGAUAUACGUCUGGUCCGGCCGGACCAGUACCGUAGAAGGUACGUAAA |  |  | 19.1 | 23
21 | GGGUACAUGGGAGGAUAUGGGAAGAUACAUGAGGAUCACCCAUGUUUAAGAAUGCCGAGAGGCAACUAGAAGGCCCAUGUACCG | 1040 | 49 |  | 
22 | CAGUAAGUAUUGCGAGGGUAGGAGCAGGAUAUCCCAUUGGCCCUCACAUGAGGAUCACCCAUGUGGGAGAAGGGCUAUUACGUC |  |  | 9.11 | 22.5
23 | UUACUACAUGAGGAUCACCCAUGUCAGGAUAUUGUCUAUACUUUGGAAUAUGUGUCGACAAGAAGGGACUAUAU |  |  | 23.5 | 39.9
